These results are taken from ChEMBL document CHEMBL3102827, “Permeability and conjugative metabolism of flaxseed lignans by Caco-2 human intestinal cells” (J Nat Prod, 2014).

The nature of series [1]: Stability in HBSS after 48 hrs. Format: physicochemical. The settings on record: read-out: Stability. Summed up:
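Lignans kept in test medium in wells without cells for up to 48 h. Remaining compound was measured to judge stability.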

Series [2] is described as follows: Efflux ratio of permeability from basolateral to apical side over apical to basolateral side in human Caco2 cells after 2 hrs by HPLC analysis. As to conditions: Caco-2; call rule not given here. Format: ADME, cell-based. Summed up: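 Efflux ratio taken as Papp B→A over Papp A→B. Papp comes from 2 h bidirectional transport of 100 μM lignan across 21-day Caco-2 monolayers on Transwells in HBSS/10 mM HEPES pH 7.4 at 37 °C, with HPLC quantitation of both compartments. TEER and Lucifer yellow used to confirm monolayer integrity.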
(In general: Caco-2 monolayers are a common model of the intestinal barrier.)

The nature of series [3]: (§1) Apparent permeability across basolateral to apical side in human Caco2 cells after 2 hrs by HPLC analysis. Format: ADME, cell-based, Caco-2. The settings on record: Caco-2. Summed up:
(§2)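 Caco-2 (passages 41−54, DMEM/10% FBS/1% NEAA) grown 21 days on polyester Transwells (0.4 μm pore). Cells washed with HBSS/10 mM HEPES pH 7.4 and equilibrated 30 min at 37 °C; lignan at 100 μM added to apical or basolateral side, 2 h at 37 °C. Both compartments sampled and quantified by HPLC. Papp = (dQ/dt)/(Am·C0). Integrity checked by TEER and Lucifer yellow. Transport linear to 2 h.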

Series [4] is described as follows: (§3) Apparent permeability across apical to basolateral side in human Caco2 cells after 2 hrs by HPLC analysis. It is filed as ADME, cell-based, Caco-2. As to conditions: Caco-2. In outline: as §2
Series [5] can be described thus: Drug metabolism in human Caco2 cells assessed as compound glucuronidation/sulfation at 100 uM after 48 hrs by HPLC analysis. Format: ADME, cell-based. As to conditions: Caco-2 cells, read-out: Drug metabolism. In outline: (§4)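 Caco-2 grown 21 days in 24-well plates, washed with HBSS/HEPES pH 7.4, then given 100 μM lignan in DMEM in triplicate at 37 °C. Supernatant and cells taken at 0, 2, 4, 6, 12, 24 and 48 h. Samples hydrolysed with H. pomatia β-glucuronidase/sulfatase H-5 (0.66 mg in 0.1 M acetate pH 5.0, 37 °C, 2 h), acetonitrile-precipitated and analysed by HPLC. Conjugate = total minus free, relative to a zero-time control.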

Series [6] deals with Caco-2. The series is described as §1. As to conditions: caco-2, 2 h, BLD = below limit of detection. It is filed as ADME, cell-based. Summed up: as §2
Series [7] concerns Caco-2. Described as §3. It is filed as ADME, cell-based. As to conditions: caco-2, 2 h, BLD = below limit of detection. In outline:
as §2

Series [8] is described as follows: Activity at Helix pomatia beta-glucuronidase/sulfatase type H-5 in compound-treated human Caco2 cell lysate assessed as formation of glucuronidase/sulfatase-sensitive conjugates at 100 uM after 12 hrs by HPLC analysis. Format: ADME, cell-based. As to conditions: caco-2, 12 h. Summed up: as §4

The structures appear in SMILES notation.

Usually efflux ratio stands for a quotient of directional permeabilities that is used to spot active efflux. One may read the Papp B→A as how fast a substance crosses the layer from the basolateral side. As usually defined, the Papp A→B is how fast a substance crosses the layer from the apical side. For `COc1cc(C[C@@H](CO)[C@H](CO)Cc2ccc(O)c(OC)c2)ccc1O` [(+)-SECOISOLARICIRESINOL], the remaining at 48 h in series [1] was more than 95%. Besides, in series [2], the efflux ratio at 2 h came out at 1.2. Also, in series [3], the Papp B→A at 2 h worked out at 9.5 ×10⁻⁶ cm/s. Also, the apical-to-basolateral permeability (Papp A→B) at 2 h in series [4] was found to be 8 ×10⁻⁶ cm/s.
With `OC[C@H](Cc1cccc(O)c1)[C@H](CO)Cc1cccc(O)c1` [ENTERODIOL], in series [1], the remaining at 48 h was more than 95%. In series [2], the efflux ratio at 2 h came to 1.2. For the same molecule, the Papp B→A at 2 h in series [3] was 8.9 ×10⁻⁶ cm/s. Further, the Papp A→B at 2 h in series [4] was 7.7 ×10⁻⁶ cm/s.
As for `COc1cc(C[C@@H](CO[C@@H]2O[C@H](CO)[C@@H](O)[C@H](O)[C@H]2O)[C@H](CO[C@@H]2O[C@H](CO)[C@@H](O)[C@H](O)[C@H]2O)Cc2ccc(O)c(OC)c2)ccc1O`, the remaining at 48 h in series [1] is more than 95%. The metabolised at 48 h, 100 µM in series [5] is less than 3%. The Papp entry in series [6] and in series [7] was “BLD” throughout.
Take `O=C1OC[C@H](Cc2cccc(O)c2)[C@H]1Cc1cccc(O)c1` (relative stereo) [ENTEROLACTONE]: the remaining at 48 h in series [1] was more than 95%. Besides, in series [8], the Drug metabolism entry is “Active”. Moreover, in series [2], the efflux ratio at 2 h came out at 0.8. The Papp B→A at 2 h in series [3] was determined as 10.6 ×10⁻⁶ cm/s. In addition, in series [4], the Papp A→B at 2 h stood at 13.7 ×10⁻⁶ cm/s.
